pKi: −log10 of the molar value.
How the values were obtained:
[1] = molecular target: T1, Neuropeptide Y receptor type 5 (Homo sapiens, UniProt Q15761); assay: Displacement of [125I]peptide YY from human NPY5 receptor
T1 sequence (Q15761 whole entry): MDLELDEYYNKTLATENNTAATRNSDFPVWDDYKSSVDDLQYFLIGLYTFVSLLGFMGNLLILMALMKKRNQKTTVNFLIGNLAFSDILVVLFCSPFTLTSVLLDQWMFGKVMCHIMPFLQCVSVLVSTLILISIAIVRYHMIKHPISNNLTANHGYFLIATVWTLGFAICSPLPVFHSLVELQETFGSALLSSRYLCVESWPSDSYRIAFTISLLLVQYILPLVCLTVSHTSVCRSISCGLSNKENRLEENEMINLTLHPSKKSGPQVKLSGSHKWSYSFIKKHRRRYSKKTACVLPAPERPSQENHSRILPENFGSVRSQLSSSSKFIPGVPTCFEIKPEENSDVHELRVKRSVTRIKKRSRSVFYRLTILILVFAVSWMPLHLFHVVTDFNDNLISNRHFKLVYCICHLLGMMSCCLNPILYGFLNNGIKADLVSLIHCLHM

Brain = assay: Drug uptake in Sprague-Dawley rat brain at 10 mg/kg, po by LC-MS/MS analysis; format: ADME, organism-based; parameters: dose 10 mg/kg, route oral; conditions: in vivo, read-out: Drug uptake
How it was run: (§1)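 Male Sprague-Dawley rats (300–350 g), femoral artery cannulated; single 10 mg/kg oral dose in an appropriate vehicle, N = 3. Blood taken predose, 1, 2 and 4 h; brains then collected and stored at -80 °C. Equal portions of plasma or homogenized brain from the three rats pooled per time point, protein precipitated, quantified by LC/MS/MS.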

Liver microsomes [2] = assay: Intrinsic clearance in rat liver microsomes at 1 uM by LC/MS analysis; format: ADME, Microsome
How it was run: (§2)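 Compound incubated with human or rat liver microsomes; reaction quenched with acetonitrile, centrifuged, and remaining drug in supernatant measured by LC/MS to estimate T1/2, from which intrinsic clearance was derived.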

Liver microsomes [3] = assay: Intrinsic clearance in human liver microsomes at 1 uM by LC/MS analysis; format: ADME, Microsome; how it was run: as §2
Plasma = assay: Plasma concentration in Sprague-Dawley rat at 10 mg/kg, po by LC-MS/MS analysis; format: ADME, organism-based; parameters: dose 10 mg/kg, route oral; conditions: in vivo; how it was run: as §1

| pKi [1] | concentration (Brain) | CLH (Liver microsomes [2]) | CLH (Liver microsomes [3]) | concentration (Plasma) | Structure (SMILES) |
| --- | --- | --- | --- | --- | --- |
| 8.92 | – | – | – | – | CC(C)S(=O)(=O)NC[C@H]1CC[C@H](NC(=O)Cn2ccc3ccc(F)cc32)CC1 |
| 8.66 | 100 nM | 11 mL/min | 0.6 L/min | 1300 nM | CC(C)S(=O)(=O)NC[C@H]1CC[C@H](NC(=O)Cn2ccc3cc(F)ccc32)CC1 |
| – | – | 35 mL/min | 2.9 L/min | 428 nM | CC(C)S(=O)(=O)NC[C@H]1CC[C@H](NC(=O)CN2CCOc3cc(Cl)ccc32)CC1 |
| 9.05 | – | – | – | – | CC(C)S(=O)(=O)NC[C@H]1CC[C@H](NC(=O)Cn2ccc3cccc(Cl)c32)CC1 |
| 7.92 | 54 nM | 3.4 mL/min | 0.5 L/min | 2560 nM | CC(C)S(=O)(=O)NC[C@H]1CC[C@H](NC(=O)Cc2c[nH]c3ccccc23)CC1 |
| 8.46 | 477 nM | 54 mL/min | 3.1 L/min | 6140 nM | Cc1ccc2c(c1)CCN2CC(=O)N[C@H]1CC[C@H](CNS(=O)(=O)C(C)C)CC1 |
| 8.96 | 50 nM | 205 mL/min | 14 L/min | 417 nM | CC(C)S(=O)(=O)NC[C@H]1CC[C@H](NC(=O)CN2CC(C)(C)c3cc(Cl)ccc32)CC1 |
| 8.70 | 17 nM | 22 mL/min | 1.2 L/min | 296 nM | CC(C)S(=O)(=O)NC[C@H]1CC[C@H](NC(=O)Cc2cn(C)c3ccccc23)CC1 |
| 8.74 | 7 nM | 7.1 mL/min | 5.8 L/min | 24 nM | CC(C)S(=O)(=O)NC[C@H]1CC[C@H](NC(=O)CCN2CCc3ccccc32)CC1 |
| 8.82 | 81 nM | 27 mL/min | 1 L/min | 460 nM | CC(C)S(=O)(=O)NC[C@H]1CC[C@H](NC(=O)Cn2ccc3ccccc32)CC1 |
| 9.05 | 11 nM | 12 mL/min | 1 L/min | 870 nM | CC(C)S(=O)(=O)NC[C@H]1CC[C@H](NC(=O)Cn2c(=O)sc3cc(Cl)ccc32)CC1 |
| 8.25 | 43 nM | 8.7 mL/min | 0.4 L/min | 769 nM | CC(C)S(=O)(=O)NC[C@H]1CC[C@H](NC(=O)Cn2ccc3cc(C#N)ccc32)CC1 |
| 8.40 | 117 nM | 21 mL/min | 1.4 L/min | 2680 nM | CC(C)S(=O)(=O)NC[C@H]1CC[C@H](NC(=O)CN2CCc3cc(F)ccc32)CC1 |
| 8.82 | 105 nM | 39 mL/min | 4.5 L/min | 1520 nM | CC(C)S(=O)(=O)NC[C@H]1CC[C@H](NC(=O)CN2CCc3c2ccc(F)c3F)CC1 |
| 9.05 | 328 nM | 28 mL/min | 2.5 L/min | 2080 nM | CC(C)S(=O)(=O)NC[C@H]1CC[C@H](NC(=O)Cn2ccc3cc(F)c(F)cc32)CC1 |
| 8.05 | 49 nM | 49 mL/min | 1.1 L/min | 242 nM | Cc1cc2ccccc2n1CC(=O)N[C@H]1CC[C@H](CNS(=O)(=O)C(C)C)CC1 |
| – | 88 nM | 36 mL/min | 2.8 L/min | 498 nM | CC(C)S(=O)(=O)NC[C@H]1CC[C@H](NC(=O)CN2CCCc3cc(Cl)ccc32)CC1 |
| 8.77 | – | – | – | – | CC(C)S(=O)(=O)NC[C@H]1CC[C@H](NC(=O)Cn2ccc3c(Cl)cccc32)CC1 |
| – | – | 15 mL/min | 0.5 L/min | 480 nM | CC(C)S(=O)(=O)NC[C@H]1CC[C@H](NC(=O)CN2C(=O)COc3cc(Cl)ccc32)CC1 |
| 8.00 | 19 nM | 1.9 mL/min | 0.5 L/min | 1640 nM | CC(C)S(=O)(=O)NC[C@H]1CC[C@H](NC(=O)Cn2c(=O)oc3ccccc32)CC1 |
| 9.00 | 134 nM | 37 mL/min | 2.6 L/min | 157 nM | CC(C)S(=O)(=O)NC[C@H]1CC[C@H](NC(=O)Cn2ccc3ccc(Cl)cc32)CC1 |
| – | 17 nM | 40 mL/min | 0.8 L/min | 877 nM | CC(C)S(=O)(=O)NC[C@H]1CC[C@H](NC(=O)CN2C(=O)CCc3cc(Cl)ccc32)CC1 |

Source: ChEMBL document CHEMBL2010694, “Indolyl and dihydroindolyl N-glycinamides as potent and in vivo active NPY5 antagonists” (Bioorg Med Chem Lett, 2012)
